# Measurements published in ChEMBL document CHEMBL1124186, “Synthesis and evaluation of tylosin-related macrolides modified at the aldehyde function: a new series of orally effective antibiotics” (1988).
# Experiments:
# Fusobacterium = assay: In vitro antimicrobial activity against anaerobic bacteria fusobacterium symbiosum 1470; assay type: functional
# Staphylococcus aureus [1] = assay: In vitro antimicrobial activity against Staphylococcus aureus X1; assay type: functional
# Haemophilus influenzae [2] = assay: In vitro antimicrobial activity against Haemophilus influenzae.; assay type: functional
# Staphylococcus aureus [3] = assay: In vitro antimicrobial activity against aerobic bacteria Staphylococcus aureus V140,; assay type: functional
# [4] = tested on: Fusobacterium necrophorum; assay: In vitro antimicrobial activity against anaerobic bacteria usobacterium necrophorum 6054A; assay type: functional
# Streptococcus pyogenes [5] = assay: In vitro antimicrobial activity against Streptococcus pyogenes C203; assay type: functional
# [6] = tested on: Bacteroides thetaiotaomicron; assay: In vitro antimicrobial activity against anaerobic bacteria bacteroides thetaiotaomicron 1438; assay type: functional
# [7] = tested on: Staphylococcus epidermidis; assay: In vitro antimicrobial activity against aerobic bacteria Streptococcus epi 270; assay type: functional
# Staphylococcus aureus [8] = assay: In vitro antimicrobial activity against aerobic bacteria Staphylococcus aureus 513E; assay type: functional
# Staphylococcus aureus [9] = assay: In vitro antimicrobial activity against aerobic bacteria Staphylococcus aureus V135; assay type: functional
# Mus musculus [10] = assay: Peripheral plasma levels in mice after oral administration of 50 mg/kg dose for 0.5 hr; assay type: functional, organism-based; parameters: dose 50 mg/kg
# Summary of the method: (§1)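 Mice were given the compound orally and sampled for peripheral plasma at each time point. Plasma was assayed microbiologically against Micrococcus luteus seeded in Antibiotic Medium 1. Inhibition zone sizes were read, and concentrations were calculated from each compound's own standard curve. Each value is the mean of five mice per time point.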
# Haemophilus influenzae [11] = assay: In vitro antimicrobial activity against aerobic bacteria Haemophilus influenzae 76; assay type: functional
# Streptococcus [12] = assay: In vitro antimicrobial activity against aerobic bacteria Streptococcus D 2041; assay type: functional
# Streptococcus [13] = assay: In vitro antimicrobial activity against aerobic bacteria Streptococcus D 8043; assay type: functional
# Staphylococcus aureus [14] = assay: In vitro antimicrobial activity against aerobic bacteria Staphylococcus aureus V41; assay type: functional
# Staphylococcus aureus [15] = assay: In vivo effective dose against experimental infections in mice Staphylococcus aureus X1 when administered orally; assay type: functional; conditions: po
# Streptococcus [16] = assay: In vitro antimicrobial activity against aerobic bacteria Streptococcus B 5; assay type: functional
# Rattus norvegicus [17] = assay: Peripheral plasma levels in rats after oral administration of 100 mg/kg dose for 0.5 hr; assay type: functional, organism-based; parameters: dose 100 mg/kg
# Summary of the method: (§2)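 Rats received 100 mg/kg orally and were sampled for peripheral plasma. Concentrations were measured by Micrococcus luteus agar-diffusion microbiological assay in Antibiotic Medium 1, with zone sizes converted using the standard curve for the appropriate compound. Each value is the average of three rats per time point.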
# Mus musculus [18] = assay: Peripheral plasma levels in mice after oral administration of 100 mg/kg dose for 4 hr; assay type: functional, organism-based; parameters: dose 100 mg/kg; summary of the method: as §1
# Bacteroides fragilis = assay: In vitro antimicrobial activity against anaerobic bacteria bacteroides fragilis 1877; assay type: functional
# Eikenella corrodens = assay: In vitro antimicrobial activity against anaerobic bacteria bacteroides corrodens 1874; assay type: functional
# Clostridium septicum = assay: In vitro antimicrobial activity against anaerobic bacteria clostridium septicum 1128; assay type: functional
# Clostridioides difficile = assay: In vitro antimicrobial activity against anaerobic bacteria Clostridium difficile 2994; assay type: functional
# Mus musculus [19] = assay: Peripheral plasma levels in mice after oral administration of 50 mg/kg dose for 2 hr; assay type: functional, organism-based; parameters: dose 50 mg/kg; summary of the method: as §1
# Mus musculus [20] = assay: Peripheral plasma levels in mice after oral administration of 50 mg/kg dose for 1 hr; assay type: functional, organism-based; parameters: dose 50 mg/kg; summary of the method: as §1
# [21] = tested on: Staphylococcus epidermidis; assay: In vitro antimicrobial activity against Staphylococcus epidermidis EPI1; assay type: functional
# Streptococcus pneumoniae = assay: In vivo effective dose against experimental infections in mice Strep. pneumoniae park when administered orally; assay type: functional; conditions: po
# Streptococcus pyogenes [22] = assay: In vivo effective dose against experimental infections in rodent caused by Streptococcus pyogenes C203 when administered sc; assay type: functional
# Mus musculus [23] = assay: Peripheral plasma levels in mice after oral administration of 100 mg/kg dose for 0.25 hr; assay type: functional, organism-based; parameters: dose 100 mg/kg; summary of the method: as §1
# Mus musculus [24] = assay: Peripheral plasma levels in mice after oral administration of 100 mg/kg dose for 2 hr; assay type: functional, organism-based; parameters: dose 100 mg/kg; summary of the method: as §1
# Staphylococcus aureus [25] = assay: In vivo effective dose against experimental infections in mice Staphylococcus aureus X1 when administered sc; assay type: functional
# Rattus norvegicus [26] = assay: Peripheral plasma levels in rats after oral administration of 100 mg/kg dose for 1 hr; assay type: functional, organism-based; parameters: dose 100 mg/kg; summary of the method: as §2
compound,measurement,setting,value
CC[C@H]1OC(=O)C[C@@H](O)[C@H](C)[C@@H](O[C@@H]2O[C@H](C)[C@@H](O)[C@H](N(C)C)[C@H]2O)[C@@H](CCCl)C[C@@H](C)C(=O)/C=C/C(C)=C/[C@@H]1CO[C@@H]1O[C@H](C)[C@@H](O)[C@@H](OC)[C@H]1OC,MIC,Fusobacterium,2 mg/L
same,MIC,Staphylococcus aureus [1],0.25 mg/L
same,MIC,Haemophilus influenzae [2],16 mg/L
same,MIC,Staphylococcus aureus [3],0.25 mg/L
same,MIC,[4],8 mg/L
same,MIC,Streptococcus pyogenes [5],0.25 mg/L
same,MIC,[6],2 mg/L
same,MIC,[7],> 128 mg/L
same,MIC,Staphylococcus aureus [8],0.12 mg/L
same,MIC,Staphylococcus aureus [9],0.25 mg/L
same,Concentration,Mus musculus [10],0.4 µg/mL
same,MIC,Haemophilus influenzae [11],16 mg/L
same,MIC,Streptococcus [12],16 mg/L
same,MIC,Streptococcus [13],4 mg/L
same,MIC,Staphylococcus aureus [14],0.12 mg/L
same,ED50,Staphylococcus aureus [15],9 mg/kg
same,MIC,Streptococcus [16],> 128 mg/L
same,Concentration,Rattus norvegicus [17],8.8 µg/mL
same,Concentration,Mus musculus [18],0.3 µg/mL
same,MIC,Bacteroides fragilis,2 mg/L
same,MIC,Eikenella corrodens,2 mg/L
same,MIC,Clostridium septicum,< 0.5 mg/L
same,MIC,Clostridioides difficile,< 0.5 mg/L
same,Concentration,Mus musculus [19],0.4 µg/mL
same,Concentration,Mus musculus [20],0.3 µg/mL
same,MIC,[21],0.12 mg/L
same,ED50,Streptococcus pneumoniae,> 50 mg/kg
same,ED50,Streptococcus pyogenes [22],0.7 mg/kg
same,Concentration,Mus musculus [23],8.4 µg/mL
same,Concentration,Mus musculus [24],1.5 µg/mL
same,ED50,Staphylococcus aureus [25],1.8 mg/kg
same,Concentration,Rattus norvegicus [26],9.4 µg/mL
